From ChEMBL document CHEMBL1275462 (Antimicrob Agents Chemother, 2008)
Values after ≈ are worked out from the molar mass of the structure shown. Active and inactive are the calls of the source. The rule behind the calls is not given here.

Experiments:
Staphylococcus aureus [1] = experiment: Antimicrobial activity against methicillin-resistant Staphylococcus aureus USA300 assessed as concentration required for minimum inhibition of oxacillin-resistant subpopulation growth by Etest; type: functional
Method in brief: (§1)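 Etest (manufacturer's method) and population analysis: overnight cultures serially diluted and plated on TSA with increasing oxacillin or BPR, CFU counted after 48 h at 37°C. Colonies from subpopulations growing at high oxacillin or BPR were picked, restreaked on antibiotic-free TSA for three passages, then retested by population analysis.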

Staphylococcus aureus [2] = experiment: Antimicrobial activity against methicillin-resistant Staphylococcus aureus BK2529 assessed as concentration required for minimum inhibition of oxacillin-resistant subpopulation growth by Etest; type: functional; method in brief: as §1
Staphylococcus aureus [3] = experiment: Antimicrobial activity against methicillin-resistant Staphylococcus aureus BK2464 assessed as concentration required for minimum inhibition of oxacillin-resistant subpopulation growth by Etest; type: functional; method in brief: as §1
Staphylococcus aureus [4] = experiment: Antimicrobial activity against methicillin-resistant Staphylococcus aureus HAR22 assessed as concentration required for minimum inhibition of BRP-resistant subpopulation growth; type: functional; method in brief: as §1
Staphylococcus aureus [5] = experiment: Antimicrobial activity against oxacillin-resistant Staphylococcus aureus COLVA harboring Tn1546 transposon by Etest; type: functional
Method in brief: (§2)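 Etest and population analysis: overnight cultures plated on TSA with increasing vancomycin, oxacillin or BPR, CFU counted after 48 h at 37°C. For VRSA strains, vancomycin plates also run with constant 1 µg/ml BPR. Vancomycin Etest read after overnight 37°C incubation on TSA with or without 1 µg/ml BPR.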

Staphylococcus aureus [6] = experiment: Antimicrobial activity against vancomycin-intermediate Staphylococcus aureus Mu50 by Etest; type: functional; method in brief: as §2
Staphylococcus aureus [7] = experiment: Antimicrobial activity against methicillin-resistant Staphylococcus aureus HPV107 by Etest; type: functional; method in brief: as §1
Staphylococcus aureus [8] = experiment: Antimicrobial activity against methicillin-resistant Staphylococcus aureus HPV107 assessed as concentration required for minimum inhibition of oxacillin-resistant subpopulation growth by Etest; type: functional; method in brief: as §1
Staphylococcus aureus [9] = experiment: Antimicrobial activity against methicillin-resistant Staphylococcus aureus E2125 assessed as concentration required for minimum inhibition of oxacillin-resistant subpopulation growth by Etest; type: functional; method in brief: as §1
Staphylococcus aureus [10] = experiment: Antimicrobial activity against methicillin-resistant Staphylococcus aureus HU25 by Etest; type: functional; method in brief: as §1
Staphylococcus aureus [11] = experiment: Effect on cell wall composition of Staphylococcus aureus COL at 0.4 ug/ml after 100 mins by HPLC method; type: functional, organism-based
Method in brief: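 Strain COL was grown in 1-liter cultures at 37°C to OD620 0.4, with or without drug at 0.4 µg/ml in the medium. Peptidoglycan was then purified and analysed by HPLC elution profile.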

Staphylococcus aureus [12] = experiment: Antimicrobial activity against methicillin-resistant Staphylococcus aureus BK2529 assessed as concentration required for minimum inhibition of BRP-resistant subpopulation growth by Etest; type: functional; method in brief: as §1
[13] = molecular target: T1, Penicillin-binding protein 4 (Staphylococcus aureus (strain COL)) (UniProt A0A0H2WY27); experiment: Displacement of benzyl-[14C]penicillin from Staphylococcus aureus PBP4 by in vitro competitive assay; conditions: Staphylococcus aureus subsp. aureus COL
T1 sequence (whole entry): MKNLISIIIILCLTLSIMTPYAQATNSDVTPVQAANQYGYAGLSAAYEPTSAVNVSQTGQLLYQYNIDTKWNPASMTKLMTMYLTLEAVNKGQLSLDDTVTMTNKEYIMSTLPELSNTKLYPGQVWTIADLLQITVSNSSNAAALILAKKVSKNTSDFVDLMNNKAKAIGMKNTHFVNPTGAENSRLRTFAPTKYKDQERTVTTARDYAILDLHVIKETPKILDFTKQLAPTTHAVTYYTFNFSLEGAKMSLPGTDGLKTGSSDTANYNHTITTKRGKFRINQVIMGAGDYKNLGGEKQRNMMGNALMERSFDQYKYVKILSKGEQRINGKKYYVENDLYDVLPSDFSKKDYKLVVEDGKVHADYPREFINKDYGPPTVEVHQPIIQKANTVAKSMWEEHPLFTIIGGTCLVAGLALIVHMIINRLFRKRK
Method in brief: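 Membranes came from late-exponential cells of RU130, a PBP 2 insertional mutant of COL. Samples of 150 µg protein were preincubated with increasing drug concentrations for 10 min at 30°C, then labeled with benzyl[14C]penicillin at 20 µg/ml for 10 min at 37°C. The reaction was stopped with excess unlabeled benzylpenicillin in SDS. Read-out was SDS-PAGE with phosphor-screen exposure for 2 weeks.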

Staphylococcus aureus [14] = experiment: Antimicrobial activity against methicillin-resistant Staphylococcus aureus HDE288 by Etest; type: functional; method in brief: as §1
Staphylococcus aureus [15] = experiment: Antimicrobial activity against methicillin-resistant Staphylococcus aureus HDE288 assessed as concentration required for minimum inhibition of oxacillin-resistant subpopulation growth by Etest; type: functional; method in brief: as §1
Staphylococcus aureus [16] = experiment: Antimicrobial activity against methicillin-resistant Staphylococcus aureus HAR22 assessed as concentration required for bacterial subpopulation growth; type: functional; method in brief: as §1
Staphylococcus aureus [17] = experiment: Antimicrobial activity against vancomycin-intermediate Staphylococcus aureus JH9 obtained from bacteremic patient by Etest; type: functional; method in brief: as §2
Staphylococcus aureus [18] = experiment: Antimicrobial activity against methicillin-resistant Staphylococcus aureus COL by Etest; type: functional; method in brief: as §1
Staphylococcus aureus [19] = experiment: Antimicrobial activity against methicillin-resistant Staphylococcus aureus USA300 assessed as concentration required for bacterial subpopulation growth; type: functional; method in brief: as §1
Staphylococcus aureus [20] = experiment: Antimicrobial activity against methicillin-resistant Staphylococcus aureus HU25 assessed as concentration required for bacterial subpopulation growth; type: functional; method in brief: as §1
Staphylococcus aureus [21] = experiment: Antimicrobial activity against methicillin-resistant Staphylococcus aureus USA300 by Etest; type: functional; method in brief: as §1

Compound: Nc1nc(/C(=N/O)C(=O)N[C@@H]2C(=O)N3C(C(=O)O)=C(/C=C4\CCN([C@@H]5CCNC5)C4=O)CS[C@H]23)ns1 [CEFTOBIPROLE]
- Activity (Staphylococcus aureus [1]): 1.5 µg/mL
- Activity (Staphylococcus aureus [2]): 1.5 µg/mL
- Activity (Staphylococcus aureus [3]): 1.5 µg/mL
- Activity (Staphylococcus aureus [4]): 3 µg/mL
- MIC (Staphylococcus aureus [5]): 1.5 µg/mL (≈ 2.81 µM)
- MIC (Staphylococcus aureus [6]): 3 µg/mL (≈ 5.61 µM)
- MIC (Staphylococcus aureus [7]): 0.8 µg/mL (≈ 1.5 µM)
- Activity (Staphylococcus aureus [8]): 0.8 µg/mL
- Activity (Staphylococcus aureus [9]): 0.8 µg/mL
- MIC (Staphylococcus aureus [10]): 3 µg/mL (≈ 5.61 µM)
- Activity (Staphylococcus aureus [11]): inactive
- Activity (Staphylococcus aureus [12]): 1.5 µg/mL
- Activity [13]: Active
- MIC (Staphylococcus aureus [14]): 0.8 µg/mL (≈ 1.5 µM)
- Activity (Staphylococcus aureus [15]): 1.5 µg/mL
- Activity (Staphylococcus aureus [16]): 1.5 µg/mL
- MIC (Staphylococcus aureus [17]): 0.8 µg/mL (≈ 1.5 µM)
- MIC (Staphylococcus aureus [18]): 3 µg/mL (≈ 5.61 µM)
- Activity (Staphylococcus aureus [19]): 1.5 µg/mL
- Activity (Staphylococcus aureus [20]): 3 µg/mL
- MIC (Staphylococcus aureus [21]): 1.5 µg/mL (≈ 2.81 µM)
